In ChEMBL document CHEMBL6134777, “Modulating polybasic character of galactose-based glycosylated antitumor ether lipids for enhanced cytotoxic response” (2025):
Active and inactive are the calls of the source. The calls are words filed in the database; no cut-off is given here.

Experiments:
MIA PaCa-2 [1] = assay: Cytotoxicity against human MIA PaCa-2 cells assessed as cell death measured after 48 hrs; format: functional
How it was run: (§1)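 MIAPaCa-2 in DMEM with 10% FBS, 2.5% horse serum and penicillin/streptomycin, seeded at 7500 cells/well. After 24 h, treated 48 h with increasing drug concentrations from a 30 mM stock. PrestoBlue 10% v/v, 40-45 min, fluorescence 560/590 nm, blank-subtracted, relative to vehicle-treated cells. Two independent experiments, five wells per concentration.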

DU-145 [2] = assay: Cytotoxicity against human DU-145 cells assessed as cell death measured after 48 hrs; format: functional
How it was run: (§2)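 DU-145 (5000 cells/well) or JIMT-1 (8000 cells/well) in DMEM with 10% FBS and penicillin/streptomycin. Plated cells rested 24 h, then received increasing drug concentrations (30 mM stock) for 48 h. Viability by PrestoBlue 10% v/v for 40-45 min, fluorescence ex 560/em 590 nm, blank-subtracted, relative to vehicle. Two independent experiments, five wells per concentration.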

JIMT-1 [3] = assay: Cytotoxicity against human JIMT-1 cells assessed as cell death measured after 48 hrs; format: functional; how it was run: as §2
BT-474 [4] = assay: Cytotoxicity against human BT-474 cells assessed as cell death measured after 48 hrs; format: functional
How it was run: (§3)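 BT-474 cells in DMEM/F12 with 10% FBS plus penicillin/streptomycin, 37°C, 5% CO2. Seeded at 10,500 cells/well and left 24 h, then exposed to rising drug concentrations (stock 30 mM) for 48 h. Read-out: PrestoBlue (10% v/v), 40-45 min, fluorescence ex 560/em 590 nm. Values are blank-subtracted and expressed relative to vehicle-treated cells. Two independent experiments, five wells per concentration.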

[5] = Potency index, ratio of monobasic GAEL IC50 to test compound IC50 for cytotoxicity against human MIAPaCa-2 cells assessed as cell death measured after 48 hrs; format: functional, MIA PaCa-2
[6] = Potency index, ratio of monobasic GAEL IC50 to test compound IC50 for cytotoxicity against human DU-145 cells assessed as cell death measured after 48 hrs; format: functional
[7] = Potency index, ratio of monobasic GAEL IC50 to test compound IC50 for cytotoxicity against human JIMT-1 cells assessed as cell death measured after 48 hrs; format: functional
MIA PaCa-2 [8] = assay: Cytotoxicity against human MIAPaCa-2 cells assessed as cell death at 6 to 10 uM measured after 48 hrs; format: functional, cell-based; conditions: dose 6-10 µM; how it was run: as §1
DU-145 [9] = assay: Cytotoxicity against human DU-145 cells assessed as cell death at 6 to 10 uM measured after 48 hrs; format: functional, cell-based; conditions: dose 6-10 µM; how it was run: as §2
JIMT-1 [10] = assay: Cytotoxicity against human JIMT-1 cells assessed as cell death at 6 to 10 uM measured after 48 hrs; format: functional, cell-based; conditions: dose 6-10 µM; how it was run: as §2
BT-474 [11] = assay: Cytotoxicity against human BT-474 cells assessed as cell death at 6 to 10 uM measured after 48 hrs; format: functional, cell-based; conditions: dose 6-10 µM; how it was run: as §3
MDA-MB-231 = assay: Cytotoxicity against human MDA-MB-231 cells assessed as cell viability measured after 48 hrs by using PrestoBlue cell viability assay; format: functional
How it was run: (§4)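 DMEM with 10% FBS plus penicillin/streptomycin, 37°C, 5% CO2. Seeding per well: BxPC3 7500, COV362 7500, HEYC2 8000, HepG2 8000, MDA-MB-231 8000. After 24 h, drug added at increasing concentrations (30 mM stock) for 48 h. PrestoBlue 10% v/v for 40-45 min; fluorescence 560/590 nm, blank-subtracted, relative to vehicle. Two experiments, five wells each; CC50 by nonlinear regression.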

[12] = Cytotoxicity against human HEY C2 cells assessed as cell viability measured after 48 hrs by using PrestoBlue cell viability assay; format: functional; how it was run: as §4
[13] = Cytotoxicity against human COV362 cells assessed as cell viability measured after 48 hrs by using PrestoBlue cell viability assay; format: functional; how it was run: as §4
OVCAR-3 [14] = assay: Cytotoxicity against human OVCAR-3 cells assessed as cell viability measured after 48 hrs by using PrestoBlue cell viability assay; format: functional
How it was run: (§5)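 OVCAR-3 in RPMI with 10% FBS, 0.01 mg/mL insulin and penicillin/streptomycin, seeded at 7500 cells/well. After 24 h, exposed 48 h to increasing drug concentrations (30 mM stock). PrestoBlue 10% v/v, 40-45 min, fluorescence ex 560/em 590 nm, blank-subtracted, relative to vehicle. Two experiments, five wells per concentration.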

HepG2 [15] = assay: Cytotoxicity against human HepG2 cells assessed as cell viability measured after 48 hrs by using PrestoBlue cell viability assay; format: functional; how it was run: as §4
BXPC-3 = assay: Cytotoxicity against human BXPC-3 cells assessed as cell viability measured after 48 hrs by using PrestoBlue cell viability assay; format: functional; how it was run: as §4
OVCAR-3 [16] = assay: Cytotoxicity against human OVCAR-3 cells assessed as elimination of cells at 6 uM measured after 48 hrs by using PrestoBlue cell viability assay; format: functional; how it was run: as §5
HepG2 [17] = assay: Cytotoxicity against human HepG2 cells assessed as elimination of cells at 6 uM measured after 48 hrs by using PrestoBlue cell viability assay; format: functional; how it was run: as §4
[18] = Cytotoxicity against human COV362 cells assessed as cell death at 8 uM measured after 48 hrs by using PrestoBlue cell viability assay; format: functional
How it was run: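 COV362 cells in DMEM with 10% FBS and penicillin/streptomycin at 37 °C and 5% CO₂, seeded at 7500 per well. After 24 h, exposed 48 h to increasing drug concentrations diluted from a 30 mM stock. PrestoBlue (10% v/v) added for 40-45 min, fluorescence read at ex 560/em 590 nm. Cell-free blanks subtracted, viability relative to vehicle. Two independent experiments, five wells per concentration.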

DU-145 [19] = assay: Cytotoxicity against human DU-145 cells assessed as cell death at 4 to 8 uM measured after 48 hrs in presence of MX1013 pan-caspase inhibitor; conditions: dose 4-8 µM
MIA PaCa-2 [20] = assay: Cytotoxicity against human MIAPaCa-2 cells assessed as cell death up to 10 uM measured after 48 hrs; format: functional, cell-based; how it was run: as §1
DU-145 [21] = assay: Cytotoxicity against human DU-145 cells assessed as cell death up to 10 uM measured after 48 hrs; format: functional, cell-based; how it was run: as §2
JIMT-1 [22] = assay: Cytotoxicity against human JIMT-1 cells assessed as cell death up to 10 uM measured after 48 hrs; format: functional, cell-based; how it was run: as §2
BT-474 [23] = assay: Cytotoxicity against human BT-474 cells assessed as cell death up to 10 uM measured after 48 hrs; format: functional, cell-based; how it was run: as §3

Row | SMILES | CC50 (MIA PaCa-2 [1]) | CC50 (DU-145 [2]) | CC50 (JIMT-1 [3]) | CC50 (BT-474 [4]) | Ratio IC50 [5] | Ratio IC50 [6] | Ratio IC50 [7] | other results
1 | CCCCCCCCCCCCCCCCOC[C@H](CO[C@@H]1O[C@H](CN)[C@H](N)[C@H](O)[C@H]1N)OC | 4.5 µM | 3.3 µM | 3.8 µM | 5.6 µM | 2 | 2 | 2 | Activity (MIA PaCa-2 [8]): Active; Activity (DU-145 [9]): Active; Activity (JIMT-1 [10]): Active; Activity (BT-474 [11]): Active; CC50 (MDA-MB-231): 6.5 µM; CC50 [12]: 5.5 µM; CC50 [13]: 3.1 µM; CC50 (OVCAR-3 [14]): 2.6 µM; CC50 (HepG2 [15]): 3.6 µM; CC50 (BXPC-3): 2.6 µM; Activity (OVCAR-3 [16]): 100%; Activity (HepG2 [17]): 100%; Activity [18]: 100%; Activity (DU-145 [19]): Active
2 | CCCCCCCCCCCCCCCCOC[C@H](CO[C@H]1O[C@H](CN)[C@H](O)[C@H](O)[C@H]1N)OC | 6.6 µM | 5.5 µM | 4.9 µM | 6.9 µM | 1.5 | 1.5 | 1.5 | –
3 | CCCCCCCCCCCCCCCCOC[C@H](CN)O[C@H]1O[C@H](CO)[C@H](N)[C@H](O)[C@H]1N | 8.1 µM | 8.2 µM | 6.3 µM | 7.4 µM | – | – | – | –
4 | CCCCCCCCCCCCCCCCOC[C@H](CO[C@H]1O[C@H](CO)[C@H](O)[C@H](O)[C@H]1N)OC | 10 µM | 10.9 µM | 9.9 µM | > 20 µM | – | – | – | –
5 | CCCCCCCCCCCCCCCCOC[C@H](CN)O[C@@H]1O[C@H](CO)[C@H](N)[C@H](O)[C@H]1N | 7.4 µM | > 10 µM | 8.9 µM | > 10 µM | – | – | – | –
6 | CCCCCCCCCCCCCCCCOC[C@H](CO[C@@H]1O[C@H](CO)[C@H](N)[C@H](O)[C@H]1N)OC | 7.8 µM | 6.6 µM | 5.8 µM | > 10 µM | – | – | – | –
7 | CCCCCCCCCCCCCCCCOC[C@H](CO[C@H]1O[C@H](CO)[C@H](N)[C@H](O)[C@H]1N)OC | 6.5 µM | 6.3 µM | 5 µM | > 10 µM | – | – | – | –
8 | COc1cccc2c1C(=O)c1c(O)c3c(c(O)c1C2=O)C[C@@](O)(C(=O)CO)C[C@@H]3O[C@H]1C[C@H](N)[C@H](O)[C@H](C)O1 | – | – | – | – | – | – | – | Activity (MIA PaCa-2 [20]): inactive; Activity (DU-145 [21]): inactive; Activity (JIMT-1 [22]): inactive; Activity (BT-474 [23]): inactive
9 | CCCCCCCCCCCCCCCCOC[C@H](CO[C@@H]1O[C@H](CN)[C@H](O)[C@H](O)[C@H]1N)OC | 7.5 µM | 6.6 µM | 5.7 µM | 6.4 µM | 1.5 | 1.5 | 1.5 | –
10 | CCCCCCCCCCCCCCCCOC[C@H](CO[C@H]1O[C@H](CN)[C@H](N)[C@H](O)[C@H]1N)OC | 5.3 µM | 6.7 µM | 5.4 µM | 8 µM | – | – | – | –
